Test results reported in ChEMBL document CHEMBL4706532, “New Seco-DSP derivatives as potent chemosensitizers” (Eur J Med Chem, 2020).

Key:
HUVEC = assay: Cytotoxicity against human HUVEC cells assessed as reduction in cell viability at 10 uM incubated for 48 hrs by MTT assay; format: cell-based
Outline: (§1)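 Cells plated at 3~5 × 10^3 per well and allowed 24 h before exposure to compound or DMSO (negative control) for 48 h. MTT was added for 4 h, formazan dissolved in DMSO and absorbance read at 490 nm. Inhibition was calculated relative to DMSO and blank.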

[1] = Cytotoxicity against human HOSEC cells assessed as reduction in cell viability at 10 uM incubated for 48 hrs by MTT assay; format: cell-based; details: hose
Outline: as §1, with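 “h. A2780/T and KB-VIN were grown in DMEM/F12 with 10% FBS, and HUVEC, HOSEC and T29 in RPMI-1640 with 10% FBS, all at 37 °C under 5% CO₂.” for “h.”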

[2] = Cytotoxicity against human T29 cells assessed as reduction in cell viability at 10 uM incubated for 48 hrs by MTT assay; format: cell-based; details: t29, 48 h
Outline: as §1, with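 “h. A2780/T and KB-VIN were grown in DMEM/F12 with 10% FBS, and HUVEC, HOSEC and T29 in RPMI-1640 with 10% FBS, all at 37 °C under 5% CO₂.” for “h.”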

A2780/Taxol = assay: Cytotoxicity against human A2780T cells assessed as reduction in cell viability at 10 uM incubated for 48 hrs by MTT assay; format: cell-based
Outline: as §1, with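 “h. A2780/T and KB-VIN were grown in DMEM/F12 with 10% FBS, and HUVEC, HOSEC and T29 in RPMI-1640 with 10% FBS, all at 37 °C under 5% CO₂.” for “h.”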

[3] = Reversal of multidrug resistance activity in P-gp overexpressing human A2780T cells assessed as potentiation of PTX-induced cytotoxicity by measuring reversal ratio at 10 uM incubated for 48 hrs in presence of paclitaxel by MTT assay; format: functional, A2780/Taxol
Outline: (§2)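 Resistant cells were plated at 3~5 × 10^3 per well, given 24 h, then co-treated with test compound plus a range of anticancer drug concentrations (PTX for A2780/T, VCR for KB-VIN, cisplatin for A2780/CDDP) or DMSO for 48 h. Read-out was by MTT, 4 h at 37 °C, with absorbance at 490 nm. Reversal ratio = IC50 (drug alone) / IC50 (drug with compound).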

[4] = Reversal of multidrug resistance activity in P-gp overexpressing human KB-VIN cells assessed as potentiation of VCR-induced cytotoxicity by measuring reversal ratio at 10 uM incubated for 48 hrs in presence of VCR by MTT assay; format: functional; outline: as §2
[5] = Reversal of multidrug resistance activity in human A2780/CDDP cells assessed as potentiation of CDDP-induced cytotoxicity by measuring reversal ratio at 10 uM incubated for 48 hrs in presence of CDDP by MTT assay; format: functional; outline: as §2
[6] = Cytotoxicity against human KB-VIN cells assessed as reduction in cell viability at 10 uM incubated for 48 hrs by MTT assay; format: cell-based
Outline: as §1, with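 “h. A2780/T and KB-VIN were grown in DMEM/F12 with 10% FBS, and HUVEC, HOSEC and T29 in RPMI-1640 with 10% FBS, all at 37 °C under 5% CO₂.” for “h.”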

Row | Structure (SMILES) | Activity (HUVEC) | Activity [1] | Activity [2] | Activity (A2780/Taxol) | Ratio [3] | Ratio [4] | Ratio [5] | Activity [6]
1 | CCc1cc(=O)c2ccc(OC)c(COC(=O)Cc3ccc(Cl)cc3)c2o1 | Non-Toxic | Non-Toxic | Non-Toxic | Non-Toxic | 89 |  |  | 
2 | CCc1cc(=O)c2ccc(OC)c(COC(=O)c3ccc(N)c(C)c3)c2o1 | Non-Toxic | Non-Toxic | Non-Toxic | Non-Toxic | 177 |  |  | 
3 | CCCCCc1ccc(C(=O)OCc2c(OC)ccc3c(=O)cc(CC)oc23)cc1 | Non-Toxic | Non-Toxic | Non-Toxic | Non-Toxic | 173 |  |  | 
4 | CCc1cc(=O)c2ccc(OC)c(COC(=O)c3ccc(C(C)(C)C)cc3)c2o1 | Non-Toxic | Non-Toxic | Non-Toxic | Toxic | 158 |  |  | 
5 | CCCc1ccc(C(=O)OCc2c(OC)ccc3c(=O)cc(CC)oc23)cc1 | Non-Toxic | Non-Toxic | Non-Toxic | Toxic | 36 |  |  | 
6 | CCOc1ccc2c(=O)cc(CC)oc2c1COC(=O)c1cc(OC)c(OC)c(OC)c1 | Non-Toxic | Non-Toxic | Non-Toxic | Non-Toxic | 457 | 248 | 1.05 | Non-Toxic
7 | CCc1cc(=O)c2ccc(OC)c(COC(=O)c3ccccc3[N+](=O)[O-])c2o1 | Non-Toxic | Non-Toxic | Non-Toxic | Non-Toxic | 172 |  |  | 
8 | CCc1cc(=O)c2ccc(OC)c(COC(=O)c3cc([N+](=O)[O-])ccc3Cl)c2o1 | Non-Toxic | Non-Toxic | Non-Toxic | Non-Toxic | 57 |  |  | 
9 | CCc1cc(=O)c2ccc(OC)c(COC(=O)c3ccc(Cl)cc3Cl)c2o1 | Non-Toxic | Non-Toxic | Non-Toxic | Non-Toxic | 126 |  |  | 
10 | CCc1cc(=O)c2ccc(OC)c(COC(=O)Cc3ccccc3C)c2o1 | Non-Toxic | Non-Toxic | Non-Toxic | Non-Toxic | 99 |  |  | 
11 | CCc1cc(=O)c2ccc(OC(C)C)c(COC(=O)c3cc(OC)c(OC)c(OC)c3)c2o1 | Non-Toxic | Non-Toxic | Non-Toxic | Non-Toxic | 503 |  | 0.99 | 
12 | CCc1cc(=O)c2ccc(OC)c(COC(=O)Cc3cc(OC)c(OC)c(OC)c3)c2o1 | Non-Toxic | Non-Toxic | Non-Toxic | Toxic | 54 |  |  | 
13 | CCc1cc(=O)c2ccc(OC)c(COC(=O)c3c(F)cccc3F)c2o1 | Non-Toxic | Non-Toxic | Non-Toxic | Non-Toxic | 43 |  |  | 
14 | CCc1cc(=O)c2ccc(OC)c(COC(=O)/C=C/c3ccc(OC)cc3)c2o1 | Non-Toxic | Toxic | Toxic | Toxic | 414 | 420 |  | Non-Toxic
15 | CCc1cc(=O)c2ccc(OC)c(COC(=O)c3ccc(Cl)c([N+](=O)[O-])c3)c2o1 | Non-Toxic | Toxic | Toxic | Non-Toxic | 14 |  |  | 
16 | CCc1cc(=O)c2ccc(OC)c(COC(=O)/C=C/c3ccc(Cl)cc3)c2o1 | Non-Toxic | Non-Toxic | Non-Toxic | Non-Toxic | 53 |  |  | 
17 | CCc1cc(=O)c2ccc(OC)c(COC(=O)c3cccc(OC)c3)c2o1 | Non-Toxic | Non-Toxic | Non-Toxic | Non-Toxic | 147 |  |  | 
18 | CCOc1ccc2c(=O)cc(CC)oc2c1COC(=O)c1ccc(C#N)cc1 | Non-Toxic | Non-Toxic | Non-Toxic | Toxic | 20 |  |  | 
19 | CCc1cc(=O)c2ccc(OC)c(COC(=O)c3cccc(N(C)C)c3)c2o1 | Non-Toxic | Non-Toxic | Non-Toxic | Non-Toxic | 484 | 234 | 0.81 | Non-Toxic
20 | CCc1cc(=O)c2ccc(OC)c(COC(=O)c3cc(OC)c(OC)c(OC)c3)c2o1 | Non-Toxic | Non-Toxic | Non-Toxic | Non-Toxic | 537 | 424 | 0.81 | Non-Toxic
21 | CCOc1ccc2c(=O)cc(CC)oc2c1COC(=O)c1cc(OC)c(OC)cc1OC | Non-Toxic | Non-Toxic | Non-Toxic | Non-Toxic | 457 |  | 0.88 | 
22 | CCc1cc(=O)c2ccc(OC(C)C)c(COC(=O)/C=C/c3ccc(OC)cc3)c2o1 | Non-Toxic | Non-Toxic | Non-Toxic | Non-Toxic | 490 | 342 | 0.97 | Non-Toxic
23 | CCc1cc(=O)c2ccc(OC(C)C)c(COC(=O)c3ccc(C#N)cc3)c2o1 | Non-Toxic | Non-Toxic | Non-Toxic | Toxic | 10 |  |  | 
24 | CCc1cc(=O)c2ccc(OC)c(COC(=O)/C=C/c3ccccc3)c2o1 | Non-Toxic | Non-Toxic | Non-Toxic | Non-Toxic | 427 | 343 |  | Non-Toxic
25 | CCc1cc(=O)c2ccc(OC)c(COC(=O)c3cc(OC)c(OC)cc3OC)c2o1 | Non-Toxic | Non-Toxic | Non-Toxic | Non-Toxic | 284 | 579 |  | Non-Toxic
26 | CCc1cc(=O)c2ccc(OC(C)C)c(COC(=O)/C=C/c3ccccc3)c2o1 | Non-Toxic | Non-Toxic | Non-Toxic | Non-Toxic | 685 | 466 | 0.81 | Non-Toxic
27 | CCc1cc(=O)c2ccc(OC)c(COC(=O)c3ccc(F)cc3)c2o1 | Non-Toxic | Non-Toxic | Non-Toxic | Non-Toxic | 53 |  |  | 
28 | CCc1cc(=O)c2ccc(OC)c(COC(=O)c3ccccc3Br)c2o1 | Non-Toxic | Non-Toxic | Non-Toxic | Toxic | 23 |  |  | 
29 | CCc1cc(=O)c2ccc(OC)c(COC(=O)c3ccc(C#N)cc3)c2o1 | Non-Toxic | Toxic | Toxic | Non-Toxic | 8 |  |  | 
30 | CCc1cc(=O)c2ccc(OC)c(COC(=O)c3ccc(OC)c(OC)c3)c2o1 | Non-Toxic | Non-Toxic | Non-Toxic | Toxic | 260 | 105 |  | Non-Toxic
